Laboratory results: ChEMBL document CHEMBL3817736, “Discovery of Bifunctional Oncogenic Target Inhibitors against Allosteric Mitogen-Activated Protein Kinase (MEK1) and Phosphatidylinositol 3-Kinase (PI3K)” (J Med Chem, 2016)
pIC50: −log10 of the molar value. Activity calls are given as the source filed them. No cut-off for these calls is given here.

Legend:
[1] = test system: D54; test: Cytotoxic activity against human D54 cells assessed as reduction in cell viability incubated for 48 hrs in presence of ZSTK474 by alamar blue assay; assay type: functional, cell-based
In short: (§1)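 Cells grown in RPMI with 10% heat-inactivated FBS and 1% penicillin/streptomycin/glutamine at 37 °C, 5% CO2. Compounds made as 10 mM DMSO stocks, serially diluted in RPMI. Controls received media with 1% DMSO. Viability read by AlamarBlue fluorescence 48 h after dosing. Combination treatments used co-administered single agents.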

[2] = test system: D54; test: Cytotoxic activity against human D54 cells assessed as reduction in cell viability incubated for 48 hrs by alamar blue assay; assay type: functional, cell-based; in short: as §1
[3] = test system: A549; test: Cytotoxic activity against human A549 cells assessed as reduction in cell viability incubated for 48 hrs by alamar blue assay; assay type: functional, cell-based; in short: as §1
[4] = molecular target: T1, Dual specificity mitogen-activated protein kinase kinase 1 (Homo sapiens, UniProt Q02750); test: Inhibition of MEK1 in human A549 cells assessed as inhibition of ERK1/2 phosphorylation at 1 to 25 uM incubated for 1 hr by Western blotting; assay type: cell-based
In short: (§2)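 Cells seeded 24 h before treatment, then exposed to compounds for 1 h; DMSO vehicle control. Lysis in NP-40 buffer (1% NP40, 150 mM NaCl, 25 mM Tris pH 8.0) with protease and phosphatase inhibitors. Protein measured by Lowry. Equal protein run on 4-12% Bis-Tris gels and blotted. Probes: pERK1/2 (Thr202/Tyr204), pAKT (S473), total ERK/AKT, β-actin; ECL detection.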

[5] = test system: A549; test: Inhibition of PI3K in human A549 cells assessed as inhibition of AKT phosphorylation at 1 to 25 uM incubated for 1 hr by Western blotting; assay type: cell-based; in short: as §2
[6] = test system: Mus musculus; test: In-vivo inhibition of MEK1 in human D54 cells xenografted nude Foxn1nu mouse assessed as reduction in tumor ERK1/2 phosphorylation at 375 mg/kg, po dosed 2 hrs before mouse sacrifice by Western blot method; assay type: functional
In short: (§3)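 Five-week-old athymic nude Foxn1nu mice given s.c. flank injections of 1×10^6 cells in 50% RPMI/50% Matrigel (n=2 per tumor type). At about 150 mm³ tumor volume, mice were fasted 4 h, then dosed by oral gavage with 375 mg/kg in DMSO:HPBCD (3:2) or vehicle. Sacrifice at 2 h. Excised tumors analysed by western blot for pERK1/2 and pAKT.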

[7] = molecular target: T1, Dual specificity mitogen-activated protein kinase kinase 1; test: Inhibition of purified MEK1 (unknown origin) assessed as reduction in phosphorylation of inactive Erk2 incubated for 30 mins by Kinase-Glo luminescent kinase assay
[8] = Inhibition of PI3K (unknown origin) assessed as reduction in lipid kinase activity by fluorescence-based Adapta TR-FRET assay; design: species or system Homo sapiens
[9] = test system: Mus musculus; test: In-vivo inhibition of PI3K in human D54 cells xenografted nude Foxn1nu mouse assessed as reduction in tumor AKT phosphorylation at 375 mg/kg, po dosed 2 hrs before mouse sacrifice by Western blot method; assay type: functional; in short: as §3
[10] = test system: D54; test: Inhibition of PI3K in human D54 cells assessed as inhibition of AKT phosphorylation at 1 to 25 uM incubated for 1 hr by Western blotting; assay type: cell-based; in short: as §2
[11] = molecular target: T1, Dual specificity mitogen-activated protein kinase kinase 1; test: Inhibition of MEK1 in human D54 cells assessed as inhibition of ERK1/2 phosphorylation at 1 to 25 uM incubated for 1 hr by Western blotting; assay type: cell-based; in short: as §2
[12] = molecular target: Dual specificity mitogen-activated protein kinase kinase 1 (Mus musculus, UniProt P31938); test: Inhibition of MEK1 in mouse C26 cells assessed as inhibition of ERK1/2 phosphorylation incubated for 1 hr by Western blotting; assay type: cell-based
[13] = test system: D54; test: Cytotoxic activity against human D54 cells assessed as reduction in cell viability incubated for 48 hrs in presence of PD0325901 by alamar blue assay; assay type: functional, cell-based; in short: as §1
[14] = test system: Mus musculus; test: In-vivo inhibition of PI3K in human D54 cells xenografted nude Foxn1nu mouse assessed as reduction in tumor AKT phosphorylation dosed through oral gavage 2 hrs before mouse sacrifice by Western blot method; assay type: functional, organism-based; in short: as §3
[15] = test system: Mus musculus; test: In-vivo inhibition of MEK1 in human A549 cells xenografted nude Foxn1nu mouse assessed as reduction in tumor ERK1/2 phosphorylation dosed through oral gavage 2 hrs before mouse sacrifice by Western blot method; assay type: functional, organism-based; in short: as §3
[16] = test system: Mus musculus; test: In-vivo inhibition of PI3K in human A549 cells xenografted nude Foxn1nu mouse assessed as reduction in tumor AKT phosphorylation dosed through oral gavage 2 hrs before mouse sacrifice by Western blot method; assay type: functional, organism-based; in short: as §3
[17] = test system: Mus musculus; test: In-vivo inhibition of MEK1 in human D54 cells xenografted nude Foxn1nu mouse assessed as reduction in tumor ERK1/2 phosphorylation dosed through oral gavage 2 hrs before mouse sacrifice by Western blot method; assay type: functional, organism-based; in short: as §3

T1 sequence (Q02750 whole entry): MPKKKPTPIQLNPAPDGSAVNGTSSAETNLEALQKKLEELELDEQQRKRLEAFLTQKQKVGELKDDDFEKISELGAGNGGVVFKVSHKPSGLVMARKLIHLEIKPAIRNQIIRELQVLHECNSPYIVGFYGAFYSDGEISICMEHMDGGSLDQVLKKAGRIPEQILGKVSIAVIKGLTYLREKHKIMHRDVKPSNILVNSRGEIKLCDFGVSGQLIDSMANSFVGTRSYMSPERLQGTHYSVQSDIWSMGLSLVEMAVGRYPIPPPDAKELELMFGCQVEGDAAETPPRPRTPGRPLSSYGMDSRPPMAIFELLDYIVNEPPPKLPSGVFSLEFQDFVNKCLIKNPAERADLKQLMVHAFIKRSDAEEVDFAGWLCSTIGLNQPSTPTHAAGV
Dual specificity mitogen-activated protein kinase kinase 1 (Mus musculus, UniProt P31938), sequence (P31938 whole entry): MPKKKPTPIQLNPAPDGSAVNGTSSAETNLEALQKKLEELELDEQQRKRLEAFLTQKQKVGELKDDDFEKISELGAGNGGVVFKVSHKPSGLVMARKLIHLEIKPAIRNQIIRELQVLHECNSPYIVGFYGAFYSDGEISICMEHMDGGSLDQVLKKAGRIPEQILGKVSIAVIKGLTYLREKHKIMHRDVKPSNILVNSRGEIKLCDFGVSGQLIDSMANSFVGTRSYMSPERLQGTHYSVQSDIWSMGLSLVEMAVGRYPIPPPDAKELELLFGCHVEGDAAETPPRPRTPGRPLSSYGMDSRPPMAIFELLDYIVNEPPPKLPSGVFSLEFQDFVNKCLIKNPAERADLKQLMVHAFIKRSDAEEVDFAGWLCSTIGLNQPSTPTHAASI

SMILES	inhibition [2]	inhibition [3]	inhibition [4]	inhibition [5]	inhibition [10]	inhibition [11]	other results
O=C(NOC[C@H](O)CO)c1ccc(F)c(F)c1Nc1ccc(I)cc1F	Dose-dependent effect	Dose-dependent effect					Activity [1]: Active
O=C(NOCCOCCOCCOCCN1CCN(c2nc(N3CCOCC3)nc(-n3c(C(F)F)nc4ccccc43)n2)CC1)c1ccc(F)c(F)c1Nc1ccc(I)cc1F	Dose-dependent effect	Dose-dependent effect	Active	Active	Active	Active	inhibition in vivo at 375 mg/kg [6]: 95%; pIC50 [7]: 10.82; pIC50 [8]: 6.72; inhibition in vivo at 375 mg/kg [9]: 67%
O=C(NOCCNCCCCS(=O)(=O)N1CCN(c2nc(N3CCOCC3)nc(-n3c(C(F)F)nc4ccccc43)n2)CC1)c1ccc(F)c(F)c1Nc1ccc(I)cc1F	Dose-dependent effect	Dose-dependent effect	Active			Active	pIC50 [8]: 6.55
CNCCONC(=O)c1ccc(F)c(F)c1Nc1ccc(I)cc1F							pIC50 [12]: 7.70
O=C(CNCCONC(=O)c1ccc(F)c(F)c1Nc1ccc(I)cc1F)NCCCCCC(=O)N1CCN(c2nc(N3CCOCC3)nc(-n3c(C(F)F)nc4ccccc43)n2)CC1	Dose-dependent effect	Dose-dependent effect	Active	Active	Active	Active	
FC(F)c1nc2ccccc2n1-c1nc(N2CCOCC2)nc(N2CCOCC2)n1	Dose-dependent effect	Dose-dependent effect					Activity [13]: Active
O=C(NOCCNCCCCCC(=O)N1CCN(c2nc(N3CCOCC3)nc(-n3c(C(F)F)nc4ccccc43)n2)CC1)c1ccc(F)c(F)c1Nc1ccc(I)cc1F	Dose-dependent effect	Dose-dependent effect	Active	Active	Active	Active	inhibition [14]: Active; inhibition [15]: Active; inhibition [16]: Active; inhibition [17]: Active
